According to paper PMC11187553 (RSC Medicinal Chemistry, 2024):
Entries after “also recorded” stand apart in the source; their conditions may differ.

What was measured:
[1] = tested on: SH-SY5Y cells; test: Cytotoxic effects in SH-SY5Y cells; assay type: cell-based, human; conditions: for cytotoxicity (in words): 0.1-100 μM, 24, 48 or 72 h
[2] = tested on: SH-SY5Y cells; test: SH-SY5Y viability after sulforaphane; assay type: cell-based, human; conditions: data not shown
[3] = tested on: reactive oxygen species (ROS) in SH-SY5Y cells; test: ROS determination with DCFDA probe in SH-SY5Y cells; assay type: cell-based, human; conditions: for protective effect against TBH-induced oxidative stress: 2 μM 24 h pre-treatment, 100 μM tert-butyl hydroperoxide 30 min; for effect on endogenous ROS (oxidative stress) vs control: 2 μM, 24 h, DCFDA
Summary of the method: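 SH-SY5Y cells (1 × 10^4/well) were left 24 h to adhere, then given vehicle or 2 μM test compound for 24 h. After washing, cells were loaded with 10 μM DCFDA in DMEM for 30 min. Oxidative stress was then induced with 100 μM tert-butyl hydroperoxide in PBS for 30 min. Fluorescence (485/535 nm) was normalised to Lowry protein; experiments were done in triplicate.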

[4] = tested on: SH-SY5Y cells; test: SH-SY5Y viability after NAC pre-treatment and compound 6; assay type: cell-based, human; conditions: NAC 2 mM 1 h, then compound 10 μM 24 h
[5] = tested on: histones H2/H3 lysine acetylation; test: Western blot of lysine acetylation of histones H2/H3 in SH-SY5Y cells; assay type: cell-based, human; conditions: 5 μM, 6 h
Summary of the method: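 SH-SY5Y cells were seeded at 20 × 10^4 cells/cm2 and grown 48 h, then given 5 μM test compound or vehicle for 6 h. Cells were washed in 10 mM sodium butyrate/PBS, nuclei isolated, and histones acid-extracted (0.4 N H2SO4, 4 °C, 1 h) and precipitated in acetone. Samples ran on 15% gels and were blotted to nitrocellulose with anti-acetyl-lysine antibody. Densitometry was normalised to H1.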

[6] = tested on: SH-SY5Y cells; test: Analysis of cell cycle in SH-SY5Y cells; assay type: cell-based, human; conditions: 72 h
Summary of the method: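 SH-SY5Y cells were grown in DMEM with 10% FBS and antibiotics at 37 °C in 5% CO2. After 72 h with test compound, cells were collected, fixed in 70% ice-cold ethanol and stained with a propidium iodide cell-cycle reagent for 30 min in the dark at room temperature. Cell-cycle distribution was read by flow cytometry.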

[7] = tested on: HepG2 cells; test: Cytotoxicity in human hepatoma cell line HepG2; assay type: cell-based; conditions: 24 h incubation at 1-100 μM, MTT
Summary of the method: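 HepG2 cells were grown in MEM with 10% FBS, penicillin and streptomycin, then seeded at 1.5 × 10^4 cells/well. After 24 h they received test compound ([…]) in complete medium or vehicle for 24 h. MTT (0.2 mg mL−1 in PBS) was added for 2 h at 37 °C, formazan was dissolved in DMSO, and A570 was read. Results are % live cells versus vehicle, mean ± SD, n = 4.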

[8] = tested on: neural progenitor cells (neurospheres); test: Neurospheres differentiation analysis; assay type: cell-based, Mus musculus; conditions: 2.5 and 5 μM, 7 DIV
Summary of the method: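 Neurospheres came from subventricular-zone NPCs of 8-month-old male C57BL/6N mice. Thirty spheres were plated on Matrigel-coated coverslips in complete DMEM F-12 with test compound or DMSO for 7 DIV. Cells were fixed in 4% PFA, permeabilised with Triton, blocked in goat serum, and stained overnight at 4 °C for DCX, GFAP, Olig2 and Nestin. Confocal z-stacks gave marker intensity/DAPI intensity; mean ± SD of 3 fields per condition.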

[9] = target: T1, HDAC6 (Homo sapiens, UniProt Q9UBN7); test: HDAC inhibition in vitro assay; assay type: biochemical; conditions: from IC50 values of Table 2
T1 sequence (Q9UBN7 1-1215): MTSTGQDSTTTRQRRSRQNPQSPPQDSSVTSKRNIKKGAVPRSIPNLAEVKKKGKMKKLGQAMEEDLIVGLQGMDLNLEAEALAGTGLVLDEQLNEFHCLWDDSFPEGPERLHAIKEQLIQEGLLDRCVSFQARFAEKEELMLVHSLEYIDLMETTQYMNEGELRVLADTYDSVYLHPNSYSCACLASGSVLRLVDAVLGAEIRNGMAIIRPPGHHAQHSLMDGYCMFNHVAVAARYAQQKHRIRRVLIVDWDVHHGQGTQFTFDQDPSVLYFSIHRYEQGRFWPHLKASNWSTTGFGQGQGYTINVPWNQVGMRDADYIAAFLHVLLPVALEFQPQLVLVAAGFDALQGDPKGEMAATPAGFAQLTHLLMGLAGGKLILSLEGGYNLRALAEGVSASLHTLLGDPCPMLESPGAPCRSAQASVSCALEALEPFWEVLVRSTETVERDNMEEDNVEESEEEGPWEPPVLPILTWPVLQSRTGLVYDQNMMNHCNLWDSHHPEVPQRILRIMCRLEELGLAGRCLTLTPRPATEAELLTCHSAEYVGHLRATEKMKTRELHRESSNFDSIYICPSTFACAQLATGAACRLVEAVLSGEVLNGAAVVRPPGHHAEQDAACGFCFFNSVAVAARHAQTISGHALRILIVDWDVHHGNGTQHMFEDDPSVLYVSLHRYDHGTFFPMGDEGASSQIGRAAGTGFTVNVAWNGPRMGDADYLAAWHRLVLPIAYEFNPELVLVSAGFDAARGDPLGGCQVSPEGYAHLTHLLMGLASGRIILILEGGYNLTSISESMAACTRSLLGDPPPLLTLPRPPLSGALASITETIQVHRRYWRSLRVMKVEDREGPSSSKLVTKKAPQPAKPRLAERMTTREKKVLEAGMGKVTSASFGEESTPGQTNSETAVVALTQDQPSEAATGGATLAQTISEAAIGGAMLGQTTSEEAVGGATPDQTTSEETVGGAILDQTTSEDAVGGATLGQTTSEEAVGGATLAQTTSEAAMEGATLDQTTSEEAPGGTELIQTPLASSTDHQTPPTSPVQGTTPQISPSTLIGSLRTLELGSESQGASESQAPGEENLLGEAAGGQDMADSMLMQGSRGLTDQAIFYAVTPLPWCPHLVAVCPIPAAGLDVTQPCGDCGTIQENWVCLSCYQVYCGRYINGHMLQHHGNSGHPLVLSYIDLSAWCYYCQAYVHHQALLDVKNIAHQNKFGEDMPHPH

[10] = tested on: SH-SY5Y cells; test: Protection of SH-SY5Y cells from H2O2 cytotoxicity; assay type: cell-based, human; conditions: pre-treatment at all concentrations (1-50 μM), 24 h
[11] = tested on: neural progenitor cells (neurospheres); test: Neurospheres proliferation; assay type: cell-based, Mus musculus; conditions: 7 DIV
Summary of the method: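 NPCs from the subventricular zone of 8-month-old male C57BL/6N mice were Accutase-dissociated and plated as single cells (5 × 10^3/well) in suspension. Medium was DMEM-F12 with glutamine, insulin, 20 ng ml−1 EGF, 20 ng ml−1 FGF2, N2 and B27. Test compound (2.5–50 μM) or DMSO was present for 7 DIV. Brightfield live-cell images were taken daily; only aggregates over 400 μm2 were analysed.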

## O=C(CS)NCCCCNC1=CC(=O)c2ccccc2C1=O [Compound 7, N-(4-((1,4-Dioxo-1,4-dihydronaphthalen-2-yl)amino)butyl)-2-mercaptoacetamide]
[1]
  cytotoxicity (in words): lowest cytotoxicity

## CC1=C(NCc2ccc(C(=O)Nc3ccccc3N)cc2)C(=O)c2ccccc2C1=O [Compound 6, N-(2-Aminophenyl)-4-(((3-methyl-1,4-dioxo-1,4-dihydronaphthalen-2-yl)amino)methyl)benzamide]
[2]; SFN pre-treatment
  change of toxic activity in cells pretreated with sulforaphane: did not observe any change in the toxic activity
[3]
  protective effect against TBH-induced oxidative stress: did not show any protective effect
  effect on endogenous ROS (oxidative stress) vs control: significant induction of oxidative stress
[4]
  mitigation of cytotoxic effect by NAC pre-treatment: not mitigated
[5]
  acetylation of histone H2/H3 lysines: massive hyperacetylation
[6]
  cell-cycle block in G0/G1, S or G2/M (cytostatic effect): no cell-cycle block

## Nc1ccccc1NC(=O)c1ccc(CNC2=CC(=O)c3ccccc3C2=O)cc1 [Compound 5, N-(2-Aminophenyl)-4-(((1,4-dioxo-1,4-dihydronaphthalen-2-yl)amino)methyl)benzamide]
[1]
  cytotoxicity (in words): comparable to that of vorinostat

## CC1=C(NCCCCCC(=O)NO)C(=O)c2ccccc2C1=O [Compound 2, N-Hydroxy-6-((3-methyl-1,4-dioxo-1,4-dihydronaphthalen-2-yl)amino)hexanamide]
[1]; Homo sapiens, 24 h, read-out: IC50 (μM) ± SEM 24 h
  IC50: > 100 µM

## CC1=C(NCCCCNC(=O)CS)C(=O)c2ccccc2C1=O [Compound 8, 2-Mercapto-N-(4-((3-methyl-1,4-dioxo-1,4-dihydronaphthalen-2-yl)amino)butyl)acetamide]
[7]
  toxicity in HepG2 cells (in words): no significant toxicity up to 10 μM
[2]; SFN (NQO1 inducer)
  protective activity in H2O2-stressed cells after sulforaphane treatment: no increase in the protective activity
[8]
  DCX+ cells (immature neurons marker) vs DMSO control: significantly increased
  GFAP expression (astrocytes marker) vs DMSO control: without affecting
  Nestin+ cells (NPCs marker) vs DMSO control: decreased
  Olig2 expression (OPCs marker) vs DMSO control: without affecting
[3]
  protective effect against TBH-induced oxidative stress: did not show any protective effect
  effect on endogenous ROS (oxidative stress) vs control: only a tendency to increase ROS production
[1]
  cytotoxicity (in words): nontoxic up to the concentration of 100 μM; also recorded: lowest cytotoxicity
[9]
  selectivity between HDAC2 and HDAC6 isoforms: no selectivity
[10]
  rescue of SH-SY5Y cell viability from H2O2: did not rescue
[11]; 2.5 and 5 μM
  neurospheres number per well vs DMSO control: significantly increased
  neurospheres size vs DMSO control: without affecting
[11]; higher concentrations 25, 50 μM
  toxicity to neurospheres: toxic
